Consider twelve compounds from ChEMBL document CHEMBL1122883, “An interdisciplinary approach to the design of new structures active at the beta-adrenergic receptor. Aliphatic oxime ether derivatives” (J Med Chem, 1985).

For experiment [1], the target named is Beta-2 adrenergic receptor (Cavia porcellus) (UniProt Q8K4Z4). Put plainly: Specific antagonistic activity difference against beta-2 adrenergic receptor of isolated guinea pig tracheal strips. It is filed as functional.
Experiment [2] has as its target Beta-1 adrenergic receptor (Cavia porcellus) (UniProt B0FL73). Put plainly: Specific antagonistic activity difference against beta-1 adrenergic receptor of isolated guinea pig atria. It is filed as functional.
In experiment [3] the target is Beta-2 adrenergic receptor (Cavia porcellus, UniProt Q8K4Z4). Put plainly: Antagonistic activity against beta-2 adrenergic receptor on isolated guinea pig tracheal strips. It is filed as functional, tissue-based, Trachea. Conditions: read-out: pA2 (converted). The method, boiled down: (§1)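 Tracheal strips from male adult guinea pigs (300–350 g) in Krebs–Henseleit with ascorbic acid (0.1 mg/mL) and phentolamine (0.1 μg/mL), 37 °C, 95% O2–5% CO2. Strips were under 0.5 g tension, stabilized 30 min, and given steady tone with carbachol 5 × 10^-7 M. Isotonic recording. Agonist dose–response curves to noradrenaline and isoprenaline were run before and after 20 min antagonist contact.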
Sequence of Beta-2 adrenergic receptor (Q8K4Z4 whole entry): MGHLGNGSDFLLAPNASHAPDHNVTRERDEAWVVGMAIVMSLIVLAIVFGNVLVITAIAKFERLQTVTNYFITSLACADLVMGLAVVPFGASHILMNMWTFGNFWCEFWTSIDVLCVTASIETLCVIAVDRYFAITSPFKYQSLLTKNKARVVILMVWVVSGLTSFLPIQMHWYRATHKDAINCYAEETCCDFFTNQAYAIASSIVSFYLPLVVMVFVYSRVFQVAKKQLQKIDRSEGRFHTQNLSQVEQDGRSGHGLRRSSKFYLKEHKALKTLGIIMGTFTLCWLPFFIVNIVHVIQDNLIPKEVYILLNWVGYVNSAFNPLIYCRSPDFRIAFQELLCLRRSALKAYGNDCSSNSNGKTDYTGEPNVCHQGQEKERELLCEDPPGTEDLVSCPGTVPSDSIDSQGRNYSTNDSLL

The target of experiment [4] is Beta-1 adrenergic receptor (Cavia porcellus) (UniProt B0FL73). In words: (§2) Antagonistic activity against beta-1 adrenergic receptor of isolated guinea pig atria. It is filed as functional. In short, it runs like this:
(§3)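 Antagonism was assessed from dose–response curves to noradrenaline and isoprenaline obtained before and after a 20 min contact period with the test antagonist. Each agonist was allowed to act until maximal response.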

Experiment [5] addresses Beta-1 adrenergic receptor (Cavia porcellus, UniProt B0FL73). The description is as §2. To be noted: read-out: pA2 (converted). It is filed as functional. The method, boiled down: as §3
Experiment [6] addresses Beta-2 adrenergic receptor (Cavia porcellus) (UniProt Q8K4Z4). Put plainly: Antagonistic activity against beta-2 adrenergic receptor of isolated guinea pig tracheal strips. It is filed as functional, tissue-based. To be noted: Trachea. The method, boiled down: as §1
Experiment [7] addresses Beta-1 adrenergic receptor (Cavia porcellus) (UniProt B0FL73). Put plainly: […] activity against beta-1 adrenergic receptor on isolated guinea pig atria. It is filed as functional. In short, it runs like this:
as §3

For experiment [8] the target is unchanged. In words: Stimulating activity against beta-1. The method, boiled down:
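Agonist given until maximal response was reached, building dose–response curves. Affinity expressed as pD2, calculated by the Ariëns–Van Rossum method.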

Experiment [9] has the same target.

Sequence of Beta-1 adrenergic receptor (B0FL73 whole entry): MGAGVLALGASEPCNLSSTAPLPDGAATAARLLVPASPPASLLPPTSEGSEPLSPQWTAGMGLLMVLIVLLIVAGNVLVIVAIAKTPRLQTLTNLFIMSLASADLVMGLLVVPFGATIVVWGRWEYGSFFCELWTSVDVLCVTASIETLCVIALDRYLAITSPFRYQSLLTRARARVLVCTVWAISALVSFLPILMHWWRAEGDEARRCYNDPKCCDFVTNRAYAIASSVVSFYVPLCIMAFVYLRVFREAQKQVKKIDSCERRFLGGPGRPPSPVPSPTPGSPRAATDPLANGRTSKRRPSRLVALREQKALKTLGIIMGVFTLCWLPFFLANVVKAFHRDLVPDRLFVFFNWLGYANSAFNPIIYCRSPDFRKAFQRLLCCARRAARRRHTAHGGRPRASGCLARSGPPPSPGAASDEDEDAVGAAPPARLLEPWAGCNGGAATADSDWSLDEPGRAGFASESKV
Sequence of Beta-1 adrenergic receptor (Cavia porcellus) (B0FL73 1-467): as the sequence (B0FL73 whole entry) above
Sequence of Beta-2 adrenergic receptor (Cavia porcellus) (Q8K4Z4 whole entry, looked up): as the sequence (Q8K4Z4 whole entry) above

Regarding `CC(C)NCC(O)CON=C1CCCCC1` (centres undefined), the pA2 - pA10 was 0.5 in experiment [1] and 0.82 in experiment [2]. The results for the Kb in experiment [3] and in [5] were 72.4 nM and 20000 nM, respectively. Also, the pA10 is 3.88 in experiment [4] and 6.64 in experiment [6].

Consider `CC(C)(C)NCC(O)CON=C1CCCC1` (centres undefined), for which the pA2 - pA10 was 0.88 in [1] and 0.69 in experiment [2]. The Kb in experiment [3] was 174 nM; in [5], 53700 nM. Moreover, the pA10 in experiment [4] was determined as 3.58; in experiment [6], 5.88.

For `CCCC(CCC)=NOCC(O)CNC(C)(C)C` (centres undefined), the pA2 - pA10 in [1] was 0.69; in experiment [2], 0.85. Besides, the Kb was 2.4 nM in experiment [3] and 4680 nM in [5]. In addition, the results for the pA10 in experiment [4] and in [6] were 4.48 and 7.93, respectively.

With `CCC(CC)=NOCC(O)CNC(C)C` (centres undefined), the pA2 - pA10 in experiment [1] amounted to 0.81; in [2], 0.78. For the same compound, the figures for the Kb in experiment [3] and in experiment [5] were 4.17 nM and 955 nM, respectively. Also, the figures for the pA10 in experiment [4] and in [6] were 5.24 and 7.57, respectively.

As to `CCC(CC)=NOCC(O)CNC(C)(C)C` (centres undefined), the pA2 - pA10 is 0.84 in experiment [1] and 0.71 in experiment [2]. Also, the results for the Kb in experiment [3] and in experiment [5] were 10.5 nM and 1260 nM, respectively. Further, the pA10 is 5.19 in [4] and 7.14 in [6].

As to `CCCC(CCC)=NOCC(O)CNC(C)C` (centres undefined), the pA2 - pA10 amounted to 0.714 in experiment [1] and 0.55 in experiment [2]. The Kb in experiment [3] was 6.31 nM; in experiment [5], 20900 nM. For the same compound, the pA10 was found to be 4.13 in [4] and 7.49 in experiment [6].

For `OCc1ccc(O)c(O)c1`, the pD2 in experiment [7] was 8.44.

Turning to `COc1ccc(OC)c(C(O)C(C)NC(C)(C)C)c1` (centres undefined) [BUTOXAMINE], the pA2 - pA10 in experiment [1] worked out at 0.93; in experiment [2], 0.37. The Kb in [3] was 129 nM; in [5], 44700 nM. Moreover, the pA10 turned out to be 3.98 in [4] and 5.96 in [6].

Consider `CC(C)C(=NOCC(O)CNC(C)(C)C)C(C)C` (centres undefined), for which the pA2 - pA10 worked out at 0.82 in [1] and 0.9 in experiment [2]. In addition, the Kb in experiment [3] was 22.9 nM; in experiment [5] it was 14500 nM. Further, the pA10 amounted to 3.94 in experiment [4] and 6.82 in experiment [6]. This compound returned a pD2 in experiment [8] of 6.12.

As for `CC(C)NCC(O)CON=C(C(C)C)C(C)C` (centres undefined), the pA2 - pA10 in experiment [1] was determined as 0.9; in [2], 0.89. The Kb is 3.02 nM in experiment [3] and 17000 nM in experiment [5]. Also, the values for the pA10 in experiment [4] and in experiment [6] were 3.88 and 7.62, respectively. For the same compound, the pD2 in experiment [9] stood at 6.08.

On to `CC(C)(C)NCC(O)CON=C1CCCCC1` (centres undefined), for which the pA2 - pA10 turned out to be 0.6 in [1] and 0.78 in experiment [2]. In addition, the Kb in experiment [3] was 38.9 nM; in [5], 8320 nM. Moreover, the pA10 in experiment [4] was determined as 4.3; in [6], 6.81.

On to `CC(C)NCC(O)CON=C1CCCC1` (centres undefined), for which the figures for the pA2 - pA10 in experiment [1] and in [2] were 0.71 and 0.8, respectively. The Kb in [3] is 155 nM; in [5], 24500 nM. Also, the pA10 in [4] came to 3.81; in experiment [6] it was 6.09.
